These results are taken from ChEMBL document CHEMBL4346668, “Novel multitarget inhibitors with antiangiogenic and immunomodulator properties” (Eur J Med Chem, 2019).

The source made the active and inactive calls. No cut-off for these calls is given here. Where only a bound is given, the exact number is not on record here.

Test [1] deals with HT-29. As to the kind of experiment: Antiproliferative activity against human HT-29 cells incubated for 2 days by MTT assay. In kind it is functional, cell-based. The conditions noted are these: HT-29, 48 h. A digest of the protocol: (§1)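 MTT assay. Cells seeded at 3 × 10³/well (HeLa, A549, HMEC-1, HEK-293) or 5 × 10³/well (HT-29, MCF-7) in their growth media with serial compound dilutions from 10 mM DMSO stocks. Incubated 2 days at 37 °C, 5% CO₂, then MTT added for 3 h and formazan dissolved in DMSO. A540 read and viability expressed versus untreated cells. IC₅₀ determined graphically; three independent experiments.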

A further test relates to MCF7. Nature of the test: Antiproliferative activity against human MCF7 cells incubated for 2 days by MTT assay. The test is classed as functional, cell-based. Particulars: MCF7, 48 h. A digest of the protocol:
as §1

A further test deals with HeLa. As to the kind of experiment: Antiproliferative activity against human HeLa cells incubated for 2 days by MTT assay. In kind it is functional, cell-based. The conditions noted are these: 48 h. In outline:
as §1

The test system of test [2] is A549. Nature of the test: Antiproliferative activity against human A549 cells incubated for 2 days by MTT assay. In kind it is functional, cell-based. The conditions noted are these: A549, 48 h. In outline:
as §1

The subject of test [3] is HMEC-1. Nature of the test: Antiproliferative activity against HMEC1 cells incubated for 2 days by MTT assay. In kind it is cell-based. Particulars: Homo sapiens, HMEC-1, 48 h. A digest of the protocol: as §1
The subject of a further test is HEK293. Nature of the test: Antiproliferative activity against HEK293 cells incubated for 2 days by MTT assay. The test is classed as cell-based. Particulars: Homo sapiens, HEK293, 48 h. A digest of the protocol:
as §1

The target in test [4] is Vascular endothelial growth factor receptor 2 (Homo sapiens) (UniProt P35968). Nature of the test: Inhibition of VEGFR2 in HMEC1 cells assessed as phosphorylated Erk1/2 level at 10 uM incubated for 24 hrs by Western blot analysis relative to control. In kind it is cell-based. In outline:
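HMEC-1 lysates from the phospho-VEGFR-2 experiment (24 h compound, serum starvation, 30 min VEGF-165 stimulation) used at 100 µg protein for SDS gel electrophoresis and PVDF transfer. Blocked in 5% milk/TBST, then probed overnight at 4 °C with anti-phospho-ERK1/2 (T202/[…]) and an HRP secondary. Chemiluminescent detection; β-actin as internal control; quantified versus DMSO control.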

For test [5], the system named is HMEC-1. Nature of the test: Antiangiogenic activity against HMEC1 cells assessed as inhibition of tube formation incubated for 20 hrs by matrigel based tube formation assay. In kind it is functional, Homo sapiens. A digest of the protocol: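 HMEC-1 cells in EGM-2MV medium seeded at 2 x 10⁴ cells/well on Matrigel (10 mg/mL, gelled 30 min at 37°C) and attached for 30 min. Compounds were added at different concentrations and tube formation was assessed after 20 h at 37°C. The minimum concentration at which inhibition began was reported. Data representative of three experiments.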

Test [6] deals with A549. Nature of the test: Immunomodulatory activity in human A549 cells assessed as reduction in PD-L1 expression level at 100 uM incubated for 24 hrs by ELISA relative to control. Also noted: scale not given: the % may be the effect or the level left. The test is classed as functional. A digest of the protocol: (§2)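 A549 cells (3·10⁵/well) treated 24 h with compound; final concentration 100 µM for some compounds and 15 µM for others per table footnote. Lysates protein-normalized by Bradford, and PD-L1 and c-Myc quantified by commercial ELISA kits as % of DMSO-treated cells. Mean ± SD of three experiments.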

In test [7] the test system is A549. Nature of the test: Immunomodulatory activity in human A549 cells assessed as reduction in c-Myc expression level at 100 uM incubated for 24 hrs by ELISA relative to control. In kind it is functional. Also noted: scale not given: the % may be the effect or the level left. A digest of the protocol:
as §2

The test system of test [8] is A549. As to the kind of experiment: Antiproliferative activity against human A549 cells at 200 uM incubated for 24 hrs in presence of Jurkat T cells by trypan blue staining based Neubauer chamber method relative to control. The test is classed as functional. A digest of the protocol:
(§3)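 Co-culture of 5 × 10⁴ tumor cells/well with 2 × 10⁵ PD-1-expressing Jurkat T cells in 1.5 mL, treated 24 h with compound at 200 µM. Supernatant discarded; tumor cells trypsinized, stained with trypan blue and living cells counted in a Neubauer chamber. Proliferation inhibition (%) attributable to Jurkat presence reported; representative of three experiments.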

Test [9] has as its system A549. As to the kind of experiment: Induction of apoptosis in human A549 cells assessed as apoptotic cells at 100 uM incubated for 24 hrs by FITC-Annexin V staining based flow cytometric analysis (reference value: 20%). In kind it is functional.
The test system of test [10] is A549. As to the kind of experiment: Effect on VEGFR2 in human A549 cells assessed as membrane VEGFR2 level at 10 uM incubated for 24 hrs by flow cytometric analysis relative to control. The test is classed as functional. In outline: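 A549 cells incubated 24 h with compound at 10 µM. Membrane VEGFR-2 (fixed cells) and total VEGFR-2 (permeabilized or lysate) stained with Alexa Fluor 647 anti-CD309 and quantified by flow cytometry relative to DMSO control; mean ± SD of three experiments.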

In test [11] the test system is A549. As to the kind of experiment: Effect on VEGFR2 in human A549 cells assessed as total VEGFR2 level at 10 uM incubated for 24 hrs by flow cytometric analysis relative to control. The test is classed as functional.
The test system of test [12] is A549. Nature of the test: Effect on VEGFR2 in human A549 cells assessed as reduction in membrane VEGFR2 level incubated for 24 hrs by confocal laser scanning microscopic method. The test is classed as functional, cell-based. A digest of the protocol:
(§4)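 A549 cells on cover glass treated 24 h with compound at 10 µM, then permeabilized (PEM-Triton X-100 0.5%) and fixed (3.7% formaldehyde). Direct staining 2 h at 37°C in darkness with Alexa Fluor 647 anti-VEGFR-2. Confocal imaging with a 63x oil objective, excitation 650 nm, emission 665 nm.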

The test system of test [13] is A549. As to the kind of experiment: Effect on VEGFR2 in human A549 cells assessed as inhibition of VEGFR2 protein internalization to nucleus incubated for 24 hrs by confocal laser scanning microscopic method. In kind it is functional, cell-based. In outline: as §4
Test [14] concerns HMEC-1. Nature of the test: Effect on VEGFR2 in HMEC1 cells assessed as membrane VEGFR2 level at 10 uM incubated for 24 hrs by flow cytometric analysis relative to control. In kind it is functional, Homo sapiens. A digest of the protocol:
(§5)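 HMEC-1 cells exposed 24 h to compound. Membrane VEGFR-2 measured on fixed cells stained with Alexa Fluor 647 anti-CD309; total VEGFR-2 measured on lysates or permeabilized cells. Read by flow cytometry as % of DMSO control; mean ± SD of three experiments.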

The subject of test [15] is HMEC-1. As to the kind of experiment: Effect on VEGFR2 in HMEC1 cells assessed as total VEGFR2 level at 10 uM incubated for 24 hrs by flow cytometric analysis relative to control. The test is classed as functional, Homo sapiens. A digest of the protocol: as §5
Test [16] has as its target Vascular endothelial growth factor receptor 2 (Homo sapiens) (UniProt P35968). Nature of the test: Inhibition of VEGFR2 in HMEC1 cells assessed as phosphorylated VEGFR2 level at 10 uM incubated for 24 hrs by sandwich ELISA. The test is classed as cell-based. In outline:
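HMEC-1 cells (5 × 10⁵/well) grown to 80% confluence, starved 24 h in 0.1% FBS medium, then treated 24 h with compound. Stimulated with VEGF-165 100 ng/ml for 30 min at 37°C. Lysates Bradford-normalized; phospho-VEGFR-2 (Tyr1175) measured by sandwich ELISA, % of DMSO control.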

Test [17] relates to HMEC-1. As to the kind of experiment: Ratio of MAC for sorafenib to MAC of test compound for antiangiogenic activity against HMEC1 cells. In kind it is functional, Homo sapiens.
The test system of test [18] is HMEC-1. As to the kind of experiment: Antiangiogenic activity against HMEC1 cells assessed as inhibition of neovascularization at 0.01 to 1 uM incubated for 20 hrs. The test is classed as functional, cell-based. The conditions noted are these: Homo sapiens. A digest of the protocol: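 HMEC-1 cells seeded on Matrigel-coated wells (10 mg/mL Matrigel, gelled 30 min at 37°C) at 2 x 10⁴ cells/well in EGM-2MV medium and allowed to attach 30 min. Compound was then added at 1, 0.1 and 0.01 µM, and tube destruction was assessed after 20 h at 37°C by imaging.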

Test [19] has as its system A549. Nature of the test: Immunomodulatory activity in human A549 cells assessed as inhibition of c-Myc level at 100 uM incubated for 24 hrs by confocal laser scanning microscopic method. In kind it is functional, cell-based. A digest of the protocol: (§6)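 A549 cells on cover glass treated 24 h at 100 µM, permeabilized with PEM-Triton X-100 0.5% and fixed in 3.7% formaldehyde. Direct immunostaining 2 h at 37°C in darkness with anti-PD-L1-AlexaFluor647 (excitation 650, emission 665 nm) and anti-c-Myc-FITC (excitation 488, emission 496–535 nm). Confocal microscopy, 63x oil objective.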

Test [20] relates to A549. As to the kind of experiment: Immunomodulatory activity in human A549 cells assessed as inhibition of PD-L1 level at 100 uM incubated for 24 hrs by confocal laser scanning microscopic method. In kind it is functional, cell-based. In outline: as §6
The target in test [21] is Programmed cell death 1 ligand 1 (Homo sapiens) (UniProt Q9NZQ7). Nature of the test: Binding affinity to PDL1 (unknown origin) assessed as change in melting temperature at 100 uM by fluorescence based real time RT-PCR analysis.
The target in test [22] is Vascular endothelial growth factor receptor 2 (Homo sapiens) (UniProt P35968).
Test [23] concerns HT-29. As to the kind of experiment: Antiproliferative activity against human HT-29 cells at 200 uM incubated for 24 hrs in presence of Jurkat T cells by trypan blue staining based Neubauer chamber method relative to control. In kind it is functional. In outline:
as §3

Sequence of Programmed cell death 1 ligand 1 (Homo sapiens) (Q9NZQ7 whole entry): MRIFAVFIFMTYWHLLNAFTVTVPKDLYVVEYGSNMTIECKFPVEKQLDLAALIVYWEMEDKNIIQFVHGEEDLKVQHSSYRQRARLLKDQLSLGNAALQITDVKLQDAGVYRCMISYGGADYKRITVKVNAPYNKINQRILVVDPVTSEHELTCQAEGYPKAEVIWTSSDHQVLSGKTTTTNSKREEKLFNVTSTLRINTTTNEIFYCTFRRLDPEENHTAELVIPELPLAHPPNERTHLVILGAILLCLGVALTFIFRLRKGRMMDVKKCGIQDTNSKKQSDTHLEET
Sequence of Vascular endothelial growth factor receptor 2 (Homo sapiens) (P35968 whole entry): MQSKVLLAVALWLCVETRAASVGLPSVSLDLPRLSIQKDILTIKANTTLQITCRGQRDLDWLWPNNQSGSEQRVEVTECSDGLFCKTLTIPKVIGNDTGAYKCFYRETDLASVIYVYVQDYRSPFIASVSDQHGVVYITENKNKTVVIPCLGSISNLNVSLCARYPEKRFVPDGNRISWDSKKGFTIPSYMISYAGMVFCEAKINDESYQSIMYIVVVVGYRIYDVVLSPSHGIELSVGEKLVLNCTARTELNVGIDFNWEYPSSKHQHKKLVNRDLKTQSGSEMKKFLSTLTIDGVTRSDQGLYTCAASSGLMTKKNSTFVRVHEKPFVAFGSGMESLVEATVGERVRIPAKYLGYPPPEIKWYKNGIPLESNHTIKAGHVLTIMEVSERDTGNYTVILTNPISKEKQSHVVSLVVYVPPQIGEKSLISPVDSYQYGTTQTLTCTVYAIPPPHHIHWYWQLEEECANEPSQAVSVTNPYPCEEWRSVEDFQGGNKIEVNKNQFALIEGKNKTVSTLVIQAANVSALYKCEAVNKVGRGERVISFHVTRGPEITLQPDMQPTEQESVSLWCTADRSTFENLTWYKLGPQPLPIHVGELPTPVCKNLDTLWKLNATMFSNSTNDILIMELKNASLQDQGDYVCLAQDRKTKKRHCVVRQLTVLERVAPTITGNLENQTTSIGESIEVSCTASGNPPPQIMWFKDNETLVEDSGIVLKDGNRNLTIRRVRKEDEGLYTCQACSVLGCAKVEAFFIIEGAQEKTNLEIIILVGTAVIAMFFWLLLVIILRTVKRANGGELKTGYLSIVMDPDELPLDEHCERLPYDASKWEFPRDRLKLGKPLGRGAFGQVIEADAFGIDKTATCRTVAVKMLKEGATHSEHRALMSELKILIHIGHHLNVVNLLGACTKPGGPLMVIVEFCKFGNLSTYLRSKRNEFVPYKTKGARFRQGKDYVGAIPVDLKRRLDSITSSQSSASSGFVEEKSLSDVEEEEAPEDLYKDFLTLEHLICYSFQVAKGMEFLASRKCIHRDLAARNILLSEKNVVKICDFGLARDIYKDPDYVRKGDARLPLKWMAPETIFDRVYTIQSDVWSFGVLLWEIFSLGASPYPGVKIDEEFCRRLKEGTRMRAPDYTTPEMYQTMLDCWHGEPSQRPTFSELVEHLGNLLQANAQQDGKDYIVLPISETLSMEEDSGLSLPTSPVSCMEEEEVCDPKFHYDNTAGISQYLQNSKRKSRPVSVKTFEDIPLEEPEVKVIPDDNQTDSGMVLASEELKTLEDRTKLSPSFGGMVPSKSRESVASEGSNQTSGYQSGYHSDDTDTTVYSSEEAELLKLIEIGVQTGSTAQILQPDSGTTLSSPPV

Take `COc1ccc(/C=C/c2cccc(NC(=O)Nc3ccc(Cl)cc3)c2)cc1`: the IC50 was found to be 0.52 µM with HT-29 [1]; 0.4 µM in the test on MCF7; 0.7 µM in the test on HeLa; 1.5 µM in the test on A549 [2]; 1.8 µM in the test with HMEC-1 [3]; 1 µM in the test on HEK293. Also, the outcome in test [4] and in test [16] was inactive. Further, the MAC in the test with HMEC-1 [5] was found to be 0.1 µM. For the same compound, the Activity in the test with A549 [6] is on record as 25%; in the test on A549 [7], 37%; in the test on A549 [8], 86%; with A549 [9] it was 48%; with A549 [10] it was 56%; in the test on A549 [11], 10%. Further, the Activity worked out at 56% in the test with HMEC-1 [14] and 109% in the test on HMEC-1 [15]. For the same compound, the outcome in the test with A549 [12], in the test on A549 [13], in the test on HMEC-1 [18], in the test with A549 [19] and with A549 [20] was Active. For the same compound, the Ratio in the test on HMEC-1 [17] came to 100. Besides, the ΔTm came out at 1.18 °C in [21] and 6.25 °C in test [22].

Turning to `COc1ccc(/C=C/c2cccc(NC(=O)Nc3cccc(Cl)c3)c2)cc1`, the IC50 is 3.5 µM in the test with HT-29 [1]; 4.3 µM with MCF7; 11.3 µM in the test on HeLa; 7.7 µM in the test on A549 [2]; 2 µM with HMEC-1 [3]; 2.4 µM with HEK293. For the same compound, the outcome in test [4] and in test [16] was inactive. Besides, the MAC with HMEC-1 [5] came to 0.1 µM. The Activity in the test on A549 [6] is 49%; in the test with A549 [7], 65%; in the test on A549 [8], 76%; in the test with A549 [9], 75%; in the test with A549 [10], 52%; in the test on A549 [11], 32%. The Activity came to 55% with HMEC-1 [14] and 106% in the test with HMEC-1 [15]. Besides, the result in the test on A549 [12] was Active. Also, the Ratio with HMEC-1 [17] was 100. Besides, the ΔTm in [21] came to 3.91 °C; in [22], 8.35 °C.

`Cc1c(COc2ccc(CN3CCCCC3C(=O)O)cc2Br)cccc1-c1ccccc1` (stereo not drawn): the IC50 was 19 µM with HT-29 [1]; 20 µM in the test with MCF7; above 100 µM with HeLa; 6 µM in the test with A549 [2]; 60 µM with HEK293. The Activity came to 68% with A549 [6], 60% with A549 [7], 53% in the test with HT-29 [23] and 55% with A549 [8]. For the same compound, the result with A549 [19] and in the test on A549 [20] was Active. Besides, the ΔTm in test [21] is 3.68 °C.
